Test results: ChEMBL document CHEMBL4513216, “Probing the Open Global Health Chemical Diversity Library for Multistage-Active Starting Points for Next-Generation Antimalarials” (ACS Infect Dis, 2020)

Assay: Toxicity liver stage against HepG2, at 10uM
Assay type: cell-based
Set-up: test concentration 10 uM, cell line HepG2-A16-CD81EGFP
Conditions: human, HepG2-A16-CD81EGFP cells; read-out: INHIBITION
Method in brief: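 Uninfected HepG2-A16-CD81EGFP cells, 3 × 10^3 per well, 1536-well, plated on prespotted compound at 10 μM final, parasite-free screening media added to match infected plates; puromycin 10 μM positive, DMSO 0.5% negative; run in parallel with 48 h PbLuc assay at 37 °C, 5% CO2; viability by CellTiter-Glo luminescence, normalized to controls.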

Compound	cytotoxicity at 10 µM [%]
CCc1ccc(C(=O)NC2CCc3nc(C)cn3C2)o1 (stereo not given)	-8.45
Cc1nc(C2CCN(C(=O)COC(C)C)CC2)cc(N2CCOCC2)n1	-8.8
CN(C)S(=O)(=O)N1CCC(Cn2cccn2)CC1	-10.9
CC(C)n1ccnc1C1CCN(C(=O)N2CCCC2)CC1	0.386
CCOc1cccc(CNC2CCCN(Cc3noc(C)n3)C2)c1 (stereo not given)	-2.3
c1nc2n(n1)CC(NCc1csc(-c3ccsc3)n1)CC2 (stereo not given)	3.79
O=C(O)C1(Cc2ccc(F)cc2F)CCCN(Cc2ccncc2)C1 (stereo not given)	-2.74
Cc1cnn(Cc2ccc(NC(=O)N[C@@H]3C=C[C@H](CO)C3)cc2)c1	7.76
N#Cc1c(F)cccc1N1CCCC(C(=O)Nc2nncs2)C1 (stereo not given)	4.48
CN(C)C(C)(C)CNCc1c[nH]nc1-c1cc2ccccc2o1	-3.6
CC(=O)N1CCC[C@H]1C(=O)NCCCN(C(C)C)S(C)(=O)=O	-13
CN(CC(=O)NCCC#N)C(c1ccccc1)c1ccc(F)cc1 (stereo not given)	-4.34
c1cc(-c2ccc3c(c2)CCC32CCN(c3nncs3)CC2)co1	-2.07
CCOc1ncccc1CNC(=O)NC(C)Cn1cccn1 (stereo not given)	-15.7
CN1CSC[C@H]1C(=O)N1CCC(Cc2ccccc2F)CC1	1.01
COc1cc(C)c(-c2ccc(F)c3c2OC(CN)C3)cc1C (stereo not given)	20.3
O=C1CCN(C(=O)C2(c3ccc(F)cc3)CCOCC2)CCN1	-4.97
CC(C)N(C)CC(=O)NCCc1nc(C(F)(F)F)cs1	5.07
CCN(CC)c1ccc(CNC(=O)c2cnc(C)cn2)cn1	6.21
Cc1ccc(CN(C(=O)NCC(c2cccs2)N(C)C)C2CC2)o1 (stereo not given)	-4.24
NC(=O)c1ccc(C(=O)N(Cc2ccc(O)cc2)CC2CC2)cc1	8.19
CC(c1ccc2c(c1)OCCO2)N(C)C(=O)c1ccnnc1 (stereo not given)	0.94
CN1C(=O)CC(C(=O)O)C12CCN(Cc1cc(Cl)ccc1F)CC2 (stereo not given)	5.64
c1cnnc(N2CCCC2CNCc2nc(-c3cccs3)no2)c1 (stereo not given)	-7.69
COC1CCCN(Cc2cc(O)c3cc(C)cc(C)c3n2)C1 (stereo not given)	3.54
COc1cccc(C(=O)N2CCCC(c3cc(C)[nH]n3)C2)c1OC (stereo not given)	-7.4
Cn1ccc(C(=O)N(CC(F)(F)F)c2cccc(Cl)c2)cc1=O	-0.0519
CCC(=O)N1CCC1c1cc(NC2CCCC2)nc(C)n1 (stereo not given)	-7.61

Compound	cytotoxicity at 10 µM [%]
CCCc1n[nH]c(C2CN(CCC(F)(F)F)CCO2)n1 (stereo not given)	-13.9
COc1ccc(C(C)NCCc2ccc(NC(C)=O)cc2)cc1F (stereo not given)	6.75
Cc1occc1C(=O)N1Cc2nccn2CC(CN2CCCC2)C1 (stereo not given)	-105
COc1cccc(-n2nnc(C(=O)N3CCCC3)c2C)c1	-5.41
Cc1ccc(CN2Cc3cnn(C)c3C(COCC3CC3)C2)o1 (stereo not given)	-78.5
CSCCCN1CCC[C@]2(C(=O)O)CN(c3cnccn3)CC[C@@H]12	8.26
COc1cccc(CN2CC(O)CN(C(=O)C3CCC3)CC2=O)c1OC (stereo not given)	4.43
O=C(NCC1CCCO1)c1ccc(S(=O)(=O)NCCc2cn[nH]c2)cc1 (stereo not given)	5.5
CCOC(=O)c1ccc(S(=O)(=O)NCC(CC)N2CCCC2)cc1 (stereo not given)	-7.4
NC(=O)c1ccc(C(=O)N2CCCCC2C2OCCO2)cc1 (stereo not given)	-0.966
CC1(C)OCC2(CO1)CN(S(=O)(=O)c1ccc(Br)s1)C2	-7.31
Cc1nc(C(=O)N2CCCCC2)nn1-c1ccccc1Cl	-6.46
Cc1ccc(C(=O)NCCCNS(C)(=O)=O)cc1C	-1.66
O=S1(=O)C[C@@H]2[C@H](C1)N(Cc1ccc3ccccc3c1)CCN2CC1CC1	1.99
c1cnn(CC2CCCCN2c2ncnc3sccc23)c1 (stereo not given)	9.48
Cc1cc(-c2noc(C3CCS(=O)(=O)C3)n2)ccc1F (stereo not given)	8.22
Cc1ccc(OCCN(C)C(=O)CCCN2CCCC2=O)c(C)c1	-8.38
Cc1ccc(N(C)CC(O)COCc2ccccc2F)c(C)c1 (stereo not given)	18
CC(C)N(C)Cc1cnc2n1CCN(C(=O)NC1CCCC1)C2	4.14
CCN1CCC(CC(=O)NCC(O)c2cccc(OC)c2)CC1 (stereo not given)	-6.87
O=C(Cc1ccccc1)N1CCC2(CC(=O)N(c3ccsc3)C2)C1 (stereo not given)	-10.2
CCOC(=O)N1CCN(C(=O)c2cc(-c3ccc(Cl)cc3Cl)on2)CC1	2.42
Cc1ccc(NC2CCN(C(=O)c3ccoc3C)CC2)nn1	-12.7
CN1C[C@@H](C(=O)N2CCCOCC2)[C@@]2(CCc3ccccc3C(=O)N2)C1	8.64
O=C(c1ccn(-c2cccc(F)c2)n1)N1CCN(CCO)CC1	-4.67
O=C(c1ccc(CN2CCCCC2)cc1)N1Cc2cnn(CCO)c2C1	12.6
COc1cccc(OCc2cc(C(=O)NC[C@H]3CCCN3)n[nH]2)c1	-4.9
